High-throughput results (PubChem BioAssay)
Env fusion inh = inhibitors of HIV-1 Env-driven cell-cell fusion, primary screen, HeLa-JRFL effector, CEM21 target cells, luciferase; inhibition, % at 12.3 µM; hit rate 1.1% among 360,000; AID 651610, 2012;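 active means mean replicate inhibition score of at least 50 and every replicate individually at or above 50; inconclusive means only one of the two criteria met; inactive means mean below 50 and not all replicates reaching 50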;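 further: 0% = plate neutral controls and 100% = maraviroc near 300 nM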
SR-BI uptake up = activators of SR-BI mediated DiI-HDL uptake, primary screen, ldlA[mSR-BI] CHO cells, DiI fluorescence | 3 h; 100 = double the neutral-control signal | activation, % at 12.5 µM | hit rate 0.096% among 320,000 | AID 504775, 2011;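 active means mean replicate activation of at least 60% and every replicate at or above 60%; inconclusive means mean or all-replicate condition met, but not both; inactive means mean below 60% and not all replicates reaching 60%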;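 further: 0% = median plate neutral-control signal and 100% = twice that signal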
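Test system: SR-BI-overexpressing, LDLR-lacking CHO cells; Also added: labelled HDL, 10 µg/mL; Measured by: bottom-read cell fluorescence after medium removal, ex 550/em 595 nm; Timing: 3 h uptake period with compound, 37 °C; Buffer or medium: F12, 0.5% BSA, 25 mM HEPES; Doses: single compound concentration, delivered by pin transfer.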
SR-BI HDL uptake = inhibitors of SR-BI mediated HDL lipid uptake, primary screen, ldlA[mSR-BI] cells, fluorescence, single point; hit rate 0.96% among 320,000; AID 488896, 2010; ldlA[mSR-BI] CHO cells, DiI-HDL uptake fluorescence, 3 h; inhibition, % at 12.5 µM; Scavenger receptor class B member 1 (Mus musculus), Q61009;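 active means mean replicate inhibition of at least 70% and a set share of replicates each scoring 70 or more; inconclusive means meets just one of the two criteria; inactive means fails both criteria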;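 further: 0% = median of neutral control wells and 100% = median of positive control wells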
Target sequence (Q61009 whole entry, looked up): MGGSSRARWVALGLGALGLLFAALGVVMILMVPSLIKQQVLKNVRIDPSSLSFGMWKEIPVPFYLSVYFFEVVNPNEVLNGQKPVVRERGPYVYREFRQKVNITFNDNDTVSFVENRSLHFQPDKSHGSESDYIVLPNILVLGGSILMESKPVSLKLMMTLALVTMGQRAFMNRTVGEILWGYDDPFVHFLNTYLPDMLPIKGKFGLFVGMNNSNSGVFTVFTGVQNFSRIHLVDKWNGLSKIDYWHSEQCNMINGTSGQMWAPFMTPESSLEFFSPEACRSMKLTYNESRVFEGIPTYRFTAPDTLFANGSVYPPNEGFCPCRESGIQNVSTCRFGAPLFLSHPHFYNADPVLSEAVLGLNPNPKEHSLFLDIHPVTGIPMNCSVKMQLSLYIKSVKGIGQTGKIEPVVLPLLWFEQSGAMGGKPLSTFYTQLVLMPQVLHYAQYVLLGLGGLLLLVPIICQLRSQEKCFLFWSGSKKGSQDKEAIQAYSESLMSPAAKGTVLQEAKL
Rtt109 Vps75 = inhibitors of C. albicans Rtt109/Vps75 HAT, primary screen, biochemical, ThioGlo CoA-SH fluorescence, plate reader; Histone acetyltransferase RTT109 (Candida albicans (strain SC5314 / ATCC MYA-2876)), …; purified Rtt109/Vps75, 4 h; inhibition, % at 34.9 µM; hit rate 0.16% among 330,000;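 active means inhibition of at least 50% in every replicate; inconclusive means best replicate reaches 50% inhibition but some replicates fall short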
N-glyco inh = increase of ERlucT glycosylation luciferase signal, primary screen, N-linked glycosylation inhibitor project, D54 ERlucT cells, luminescence, set 2. D54 ERlucT glycosylation luciferase reporter, 24 h; percent of 100 nM tunicamycin response. reporter increase, % at 12.5 µM. hit rate 0.23% among 360,000;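 active means mean luciferase reporter signal, scaled so untreated is 0 and the glycosylation-blocking control 100, at or above a set limit in every replicate; inconclusive means mean reaches the limit but not every replicate does; inactive means mean below the limit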;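 further: luciferase carries N-glycosylation sites so blocking glycosylation raises the light; 0% = median of neutral control wells and 100% = median of 100 nM tunicamycin wells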
PglD inh = C. jejuni PglD acetyltransferase inhibitors, primary screen, biochemical, DTNB colorimetric, single point; AID 602405, 2012; purified PglD enzyme, DTNB colorimetric CoA detection; inhibition, % at 12.5 µM; hit rate 0.098% among 360,000; UDP-N-acetylbacillosamine N-acetyltransferase PglD (Campylobacter jejuni); in the data active means inhibition above about 16%, passing the limit was not always enough; inconclusive means no clear call, values can overlap the other calls
The depositor's hits bear a star; ? = inconclusive; nt = not tested or not shown; [ ] = dose if it differs, or a comment. Only some compounds are listed: those with a hit (about 1.9% of all), similar ones and a draw of the others.

SMILES	Env fusion inh	SR-BI uptake up	SR-BI HDL uptake	Rtt109 Vps75	N-glyco inh	PglD inh
C[C@@H]1CCCCO[C@H](CN(C)Cc2ccc(C(F)(F)F)cc2)[C@H](C)CN([C@@H](C)CO)C(=O)c2cc(NC(=O)Nc3ccccc3)ccc2O1	40[16.7 µM]	nt	nt	nt	nt	-3
O=C1c2ccccc2NC(c2ccc(-c3cccc([N+](=O)[O-])c3)o2)N1O (centres undefined)	58*	-4	4	11	1	nt
C[C@@H]1CN([C@H](C)CO)C(=O)c2cccc(NC(=O)Nc3cccc4ccccc34)c2O[C@@H]1CN(C)S(=O)(=O)c1cn(C)cn1	nt	nt	nt	nt	nt	4
COc1ccc(C)cc1S(=O)(=O)NCCN1CCOCC1	15	-74	74*	9	0	1
CC(C)OP(=O)(c1ccc(N(C)C)cc1)C(Nc1ccccc1)c1ccccc1 (centres undefined)	85*	42	-42	-4	-3	nt
Cc1ccc(C(=O)NC(=C(Cl)Cl)S(=O)(=O)c2ccc(C)cc2)cc1	7	-5	5	4	?	7
C[C@@H]1CN([C@H](C)CO)C(=O)c2cc(C#CCN(C)C)cnc2O[C@H]1CN(C)S(C)(=O)=O	-1[16.7 µM]	nt	nt	nt	nt	-2
CC(C)(C)C(=O)/C=c1\[nH]c(=O)/c(=C\c2ccc(F)cc2)s1	nt	-21	21	0	6	nt
COCCCN1CC(=O)N2C(c3cccc(C)c3)c3[nH]c4ccccc4c3C[C@H]2C1=O (some centres undefined)	1	-76	76*	3	-1	1
CC1C/C(=C/c2cccn2C)C(=O)/C(=C/c2cccn2C)C1 (centres undefined)	8	-32	32	7	-1	-7
Cc1cc(C)nc(SCC(=O)N/N=C/c2cc(C)n(-c3ccccc3C)c2C)n1	nt	-85	85*	nt	-1	2
C[C@H](CO)N1C[C@H](C)[C@@H](CN(C)C(=O)CCCN(C)C)OCCCC[C@H](C)Oc2ccc(NS(C)(=O)=O)cc2C1=O	17[16.7 µM]	nt	nt	nt	nt	3
CCOc1ccc(CCNC(=O)c2nnn(CC(=O)Nc3ccc(OC)c(OC)c3)c2N)cc1OCC	1	-72	72*	8	2	nt
CO[C@H]1CN(C)C(=O)c2cc(NC(=O)c3ccc(F)cc3)ccc2OC[C@H](C)N(C(=O)CN(C)C)C[C@@H]1C	62*[16.7 µM]	nt	nt	nt	nt	1
COc1cc(C2NC(=O)C(C#N)=C(S)N2c2ccc(C)cc2)ccc1OC(C)C (centres undefined)	nt	28	-28	?	1	1
C[C@@H]1CN([C@H](C)CO)C(=O)Cc2cc(N(C)C)ccc2O[C@@H]1CN(C)C(=O)Nc1cccc2ccccc12	-9[16.7 µM]	nt	nt	nt	nt	-1
CN(C)CCC(=O)N1C/C(=C/c2ccccc2)C(=O)/C(=C\c2ccccc2)C1	75*	-4	4	-1	-14	nt
Cc1ccccc1C(=O)N1CCN(c2ccccn2)CC1	nt	3	-3	-20	0	-1
C[C@H](CO)N1C[C@H](C)[C@H](CN(C)Cc2ccc(Oc3ccccc3)cc2)Oc2ccc(NS(=O)(=O)c3ccc(Cl)cc3)cc2C1=O	nt	nt	nt	nt	nt	0
C[C@@H]1CCCCO[C@@H](CN(C)Cc2ccc(C(F)(F)F)cc2)[C@@H](C)CN([C@H](C)CO)C(=O)c2cc(NC(=O)Nc3ccc(C(F)(F)F)cc3)ccc2O1	-16[16.7 µM]	nt	nt	nt	nt	-3
Cc1[nH]n(-c2ccccc2)c(=O)c1N=Nc1cccc(C(=O)O)c1	58*	0	0	33	-12	-9
C[C@H]1CN([C@@H](C)CO)C(=O)c2cccc(NC(=O)c3ccncc3)c2O[C@@H]1CN(C)S(=O)(=O)c1cn(C)cn1	nt	nt	nt	nt	nt	2
C[C@H](CO)N1C[C@H](C)[C@@H](CN(C)C(=O)c2ccccn2)Oc2ncc(Br)cc2C1=O	5[16.7 µM]	nt	nt	nt	nt	3
C[C@H](CO)N1C[C@H](C)[C@H](CN(C)Cc2ccc(Cl)c(Cl)c2)OCCCC[C@H](C)Oc2ccc(NC(=O)Nc3ccccc3)cc2C1=O	71*[16.7 µM]	nt	nt	nt	nt	-1
Cc1ccc(-c2csc(=Nc3cccnc3)n2CCCN2CCCC2=O)cc1C	0	74*	-74	10	-1	nt
COc1ccc(-c2nc(-c3ccncc3)no2)cc1	-51	nt	nt	-7	-14	0
CN(C)c1nc(OCCNC(=O)COc2ccc(Cl)cc2Cl)nc(N(C)C)n1	44*	-22	22	7	-1	-4
